Results on 29 compounds are retold here after ChEMBL document CHEMBL1127399, “4,7 beta-Dimethyl-4-azacholestan-3-one (MK-386) and related 4-azasteroids as selective inhibitors of human type 1 5 alpha-reductase” (J Med Chem, 1994).

Test [1] deals with T1, 3-oxo-5-alpha-steroid 4-dehydrogenase 1 (Homo sapiens, UniProt P18405).
T1 sequence (P18405 whole entry): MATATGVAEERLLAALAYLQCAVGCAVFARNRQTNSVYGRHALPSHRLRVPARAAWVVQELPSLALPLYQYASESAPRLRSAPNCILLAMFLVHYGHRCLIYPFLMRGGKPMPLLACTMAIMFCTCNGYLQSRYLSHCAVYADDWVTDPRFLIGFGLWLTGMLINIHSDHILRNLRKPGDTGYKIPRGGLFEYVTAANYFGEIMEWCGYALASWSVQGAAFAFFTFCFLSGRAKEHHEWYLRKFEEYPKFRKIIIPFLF
Put plainly: Inhibition of type 1 steroid-5-alpha-reductase. The essentials:
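Baculovirus-expressed recombinant human type 1 5α-reductase preincubated 18 h at 4 °C with inhibitor (0.1–1000 nM, serial dilutions from ethanol) in 40 mM sodium phosphate pH 7.0, 500 μM NADPH, 1 mM DTT, 1 mg/mL BSA. Reaction started with [7-³H]testosterone (final 0.3 μM) plus NADPH, 90 min at 37 °C; T and DHT separated by HPLC. IC50, mean of ≥3 determinations.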

Test [2] addresses T2, 3-oxo-5-alpha-steroid 4-dehydrogenase 2 (Homo sapiens, UniProt P31213).
T2 sequence (P31213 whole entry): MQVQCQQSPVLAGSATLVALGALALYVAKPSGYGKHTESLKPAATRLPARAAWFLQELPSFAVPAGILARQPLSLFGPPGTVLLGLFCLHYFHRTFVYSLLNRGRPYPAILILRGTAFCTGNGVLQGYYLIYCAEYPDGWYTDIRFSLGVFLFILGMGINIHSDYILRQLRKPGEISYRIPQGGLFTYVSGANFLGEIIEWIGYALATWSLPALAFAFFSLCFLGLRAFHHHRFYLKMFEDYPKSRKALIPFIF
Description: Inhibition of type 2 steroid-5-alpha-reductase. The method, boiled down:
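Baculovirus-expressed recombinant human type 2 5α-reductase preincubated 18 h at 4 °C with inhibitor (1–10 000 nM, serially diluted from ethanol) in 40 mM sodium citrate pH 5.5, 500 μM NADPH, 1 mM DTT, 1 mg/mL BSA. Conversion of [7-³H]testosterone to DHT monitored by HPLC. IC50 averaged over at least three determinations.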

Compound `CC(C)CCCC(C)C1CCC2C3CCC4NC(=O)C=C[C@]4(C)C3CC[C@]12C` (stereo not given in full) gave an IC50 in test [1] of 5 nM. That is a single-digit nanomolar value.
Regarding `CC(C)CCCC(C)C1CCC2C3C(CC[C@]12C)[C@@]1(C)CCC(=O)N(C)C1=C[C@@H]3C` (stereo not given in full), the IC50 in test [1] amounted to 0.6 nM; in test [2], 147 nM.
In the case of `CC[C@H]1C=C2N(C)C(=O)CC[C@]2(C)C2CC[C@]3(C)C(C(C)CCCC(C)C)CCC3C21` (stereo not given in full), the IC50 came to 9.5 nM in test [1] and 2120 nM in test [2].
In the same order, the values of `CC(C)CCCC(C)C1CCC2C3C(CC[C@]12C)[C@@]1(C)CCC(=O)NC1C[C@@H]3c1ccccc1` (stereo not given in full) are over 1000 nM and 443 nM.
As to `CC(C)CCCC(C)C1CCC2C3C(CC[C@]12C)[C@@]1(C)CCC(=O)N(C)C1C[C@@H]3c1ccccc1` (stereo not given in full), the IC50 in test [1] turned out to be 134 nM; in test [2] it was 428 nM.
Turning to `C=CCN1C(=O)CC[C@]2(C)C3CC[C@]4(C)C(C(C)CCCC(C)C)CCC4C3[C@@H](C)CC12` (stereo not given in full), the figures for the IC50 in test [1] and in test [2] were 42 nM and 1300 nM, respectively.
With `CC(C)CCCC(C)C1CCC2C3C(CC[C@]12C)[C@@]1(C)CCC(=O)NC1=C[C@@H]3c1ccccc1` (stereo not given in full), the figures for the concentration for half-maximal inhibition (IC50) in test [1] and in test [2] were over 1000 nM and 1340 nM, respectively.
`CC(C)(C)NC(=O)[C@H]1CC[C@H]2[C@@H]3CC[C@H]4NC(=O)C=C[C@]4(C)[C@H]3CC[C@]12C` [FINASTERIDE]: the IC50 in test [1] is 52 nM; in test [2], under 0.1 nM.
Regarding `CC[C@H]1CC2N(C)C(=O)CC[C@]2(C)C2CC[C@]3(C)C(C(C)CCCC(C)C)CCC3C21` (stereo not given in full), the 50% inhibitory concentration (IC50) in test [1] came out at 5.7 nM; in test [2] it was 330 nM.
As for `CC(C)(C)NC(=O)[C@H]1CC[C@H]2[C@@H]3CC=C4C=C(C(=O)O)CC[C@]4(C)[C@H]3CC[C@]12C` [EPRISTERIDE], the figures for the IC50 in test [1] and in test [2] were over 1000 nM and 0.6 nM, respectively.
Consider `CC(C)CCCC(C)[C@H]1CCC2C3C(CC[C@@]21C)[C@@]1(C)CCC(=O)N(C)C1C[C@@H]3C` (stereo not given in full), for which the IC50 amounted to 0.9 nM in test [1] and 154 nM in test [2].
Take `CC(C)CCCC(C)C1CCC2C3C(CC[C@]12C)[C@@]1(C)CCC(=O)NC1C[C@@H]3C` (stereo not given in full): the IC50 in test [1] is 2.6 nM; in test [2], 280 nM.
For `CN1C(=O)CC[C@@H]2c3ccc(Cl)cc3CC[C@H]21` [BEXLOSTERIDE], the IC50 in test [1] was 8.6 nM; in test [2], 1750 nM.
For `CC[C@H]1CC2NC(=O)CC[C@]2(C)C2CC[C@]3(C)C(C(C)CCCC(C)C)CCC3C21` (stereo not given in full), the IC50 was determined as 2.7 nM in test [1] and 280 nM in test [2].
`CCC[C@H]1C=C2NC(=O)CC[C@]2(C)C2CC[C@]3(C)C(C(C)CCCC(C)C)CCC3C21` (stereo not given in full): the IC50 came out at 58 nM in test [1] and 713 nM in test [2].
As for `CCC[C@H]1C=C2N(C)C(=O)CC[C@]2(C)C2CC[C@]3(C)C(C(C)CCCC(C)C)CCC3C21` (stereo not given in full), the IC50 came to 8.4 nM in test [1] and 5.4 nM in test [2].
As to `CCC[C@H]1CC2N(C)C(=O)CC[C@]2(C)C2CC[C@]3(C)C(C(C)CCCC(C)C)CCC3C21` (stereo not given in full), the figures for the 50% inhibitory concentration (IC50) in test [1] and in test [2] were 20 nM and 580 nM, respectively.
The like results for `CC(C)CCCC(C)C1CCC2C3C(CC[C@]12C)[C@@]1(C)CCC(=O)NC1=C[C@@H]3C` (stereo not given in full) were, in that order, 2.5 nM and 859 nM.
Turning to `CC(C)CCCC(C)C1CCC2C3C(CC[C@]12C)[C@@]1(C)C=CC(=O)NC1C[C@@H]3C` (stereo not given in full), the IC50 came out at 1.6 nM in test [1] and 298 nM in test [2].
The like results for `C[C@]12CCC3C(CNC4=CC(=O)CC[C@@]43C)C1CCC2C(=O)NC(c1ccccc1)c1ccccc1` (stereo not given in full) were, in that order, 186 nM and under 0.1 nM.
Regarding `CC(C)CCCC(C)C1CCC2C3CCC4NC(=O)CC[C@]4(C)C3CC[C@]12C` (stereo not given in full), the IC50 stood at 2.6 nM in test [1] and 218 nM in test [2].
In the case of `CC(C)CCCC(C)C1CCC2C3CC=C4N(C)C(=O)CC[C@]4(C)C3CC[C@]12C` (stereo not given in full), in test [1], the IC50 was determined as 4.3 nM.
Take `CC(C)CCCC(C)C1CCC2C3C(CC[C@]12C)[C@@]1(C)C=CC(=O)N(C)C1C[C@@H]3C` (stereo not given in full): the IC50 in test [1] is 2 nM; in test [2], 125 nM.
In the same order, the values of `CC(C)CCCC(C)C1CCC2C3CCC4N(C)C(=O)CC[C@]4(C)C3CC[C@]12C` (stereo not given in full) are 1.7 nM and 218 nM.
In the case of `CC[C@H]1C=C2NC(=O)CC[C@]2(C)C2CC[C@]3(C)C(C(C)CCCC(C)C)CCC3C21` (stereo not given in full), the figures for the half-maximal inhibitory concentration (IC50) in test [1] and in test [2] were 8.6 nM and 1050 nM, respectively.
In the same order, the values of `CCN1C(=O)CC[C@]2(C)C3CC[C@]4(C)C(C(C)CCCC(C)C)CCC4C3[C@@H](C)CC12` (stereo not given in full) are 3.3 nM and 1390 nM.
As to `CCC[C@H]1CC2NC(=O)CC[C@]2(C)C2CC[C@]3(C)C(C(C)CCCC(C)C)CCC3C21` (stereo not given in full), the figures for the IC50 in test [1] and in test [2] were 9.5 nM and 1100 nM, respectively.
As for `CC(C)CCCC(C)C1CCC2C3C(CC[C@]12C)[C@@]1(C)CCC(=O)N(C)C1=C[C@@H]3c1ccccc1` (stereo not given in full), the IC50 in test [1] is over 1000 nM; in test [2], 2170 nM.
Consider `CC(C)CCCC(C)C1CCC2C3CC=C4NC(=O)CC[C@]4(C)C3CC[C@]12C` (stereo not given in full), for which the IC50 in test [1] turned out to be 19.1 nM.
